Activity calls are given as the source filed them. The calls are words filed in the database; no cut-off is given here.
Key:
Mus musculus [1] = experiment: Antiamnesic activity in CD1 albino mouse assessed as reversal of scopolamine-induced amnesia at 1 mg/kg, po administered 30 mins prior to scopolamine challenge measured after 24 hrs by passive avoidance test; format: functional, organism-based; design: dose 1 mg/kg
In short: (§1)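 Step-through passive avoidance in male CD-1 mice (22–24 g). Test drugs were given po, suspended in 1% carboxymethylcellulose at 10 ml/kg, 30 min before the training session. For the antiamnesic arm, scopolamine 1.5 mg/kg was injected immediately after punishment. Retention latency was compared with CMC-treated controls, n = 10–12 mice per group.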

Rattus norvegicus [2] = experiment: Procognitive effect in Harlan Wistar rat assessed as decrease in exploring time of unfamiliar rat during social investigatory behaviour at 10 mg/kg, po administered 30 mins prior to testing measured for 5 mins by social learning test relative to control; format: functional, organism-based; design: dose 10 mg/kg
Rattus norvegicus [3] = experiment: Procognitive effect in Harlan Wistar rat assessed as exploring time of familiar rat during social investigatory behaviour at 10 mg/kg, po administered 30 mins prior to testing measured for 5 mins by social learning test (reference value: 27.6 secs); format: functional
Mus musculus [4] = experiment: Anticonvulsant activity in CD1 albino mouse assessed as protection against pentylenetetrazole-induced convulsions at 10 mg/kg, po administered 30 mins prior to pentylenetetrazole challenge measured over 30 mins (reference value: 7.1%); format: functional
Mus musculus [5] = experiment: Cognitive enhancing effect in CD1 albino mouse assessed as increase in retention latency at 1 to 30 mg/kg, po administered 30 mins prior to testing measured after 24 hrs by passive avoidance test relative to control; format: functional, organism-based; in short: as §1
Mus musculus [6] = experiment: Neurotoxicity in CD1 albino mouse assessed as decrease in number of falls from rotating rod at 30 mg/kg, po by rota-rod test relative to control; format: toxicity, organism-based; design: dose 30 mg/kg, route oral; details: in vivo, TDE = time-dependent effect
In short: (§2)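 Motor coordination was tested on a rota-rod turning at 24 rpm in male CD-1 mice dosed po in 1% CMC. Falls within 30 s were counted at a pretest and at 15, 30, 45 and 60 min after dosing. Each value is the mean of five mice, compared with CMC-treated controls.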

Mus musculus [7] = experiment: Anxiolytic activity in CD1 albino mouse assessed as increase in time spent in illuminated side at 10 to 30 mg/kg, po administered 30 mins prior to testing measured for 5 mins by light-dark box test; format: functional, organism-based
In short: (§3)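 Light/dark box: two equal acrylic compartments, one lit by a 60 W lamp, joined by a floor-level opening. Male CD-1 mice were dosed po in 1% CMC 30 min before the test, then placed in the centre of the lit side facing away from the dark side. Over 5 min, transfers and time in the light side were recorded, n = 8 mice per group.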

[8] = Displacement of [3H]Ro15-1788 from GABA-A receptor benzodiazepine binding site in bovine cerebral cortex membranes after 1 hr; format: cell membranes, Bos taurus, Membrane
Mus musculus [9] = experiment: Cognitive enhancing effect in CD1 albino mouse assessed as increase in retention latency at 3 to 30 mg/kg, po administered 30 mins prior to testing measured after 24 hrs by passive avoidance test relative to control; format: functional, organism-based; in short: as §1
Mus musculus [10] = experiment: Antiamnesic activity in CD1 albino mouse assessed as reversal of scopolamine-induced amnesia at 3 mg/kg, po administered 30 mins prior to scopolamine challenge measured after 24 hrs by passive avoidance test; format: functional, organism-based; design: dose 3 mg/kg
Bos taurus = species on record: Bos taurus; experiment: Displacement of [3H]Ro15-1788 from GABA-A receptor benzodiazepine binding site in bovine cerebral cortex membranes at 10 uM after 1 hr; format: cell membranes; details: Membrane
Mus musculus [11] = experiment: Cognitive enhancing effect in CD1 albino mouse assessed as increase in retention latency at 1 to 10 mg/kg, po administered 30 mins prior to testing measured after 24 hrs by passive avoidance test relative to control; format: functional, organism-based; in short: as §1
Rattus norvegicus [12] = experiment: Procognitive effect in Harlan Wistar rat assessed as decrease in exploring time of unfamiliar rat during social investigatory behaviour at 30 mg/kg, po administered 30 mins prior to testing measured for 5 mins by social learning test relative to control; format: functional, organism-based; design: dose 30 mg/kg
Rattus norvegicus [13] = experiment: Procognitive effect in Harlan Wistar rat assessed as exploring time of familiar rat during social investigatory behaviour at 30 mg/kg, po administered 30 mins prior to testing measured for 5 mins by social learning test (reference value: 27.6 secs); format: functional
Rattus norvegicus [14] = experiment: Procognitive effect in Harlan Wistar rat assessed as exploring time of familiar rat during social investigatory behaviour at 100 mg/kg, po administered 30 mins prior to testing measured for 5 mins by social learning test (reference value: 27.6 secs); format: functional
Rattus norvegicus [15] = experiment: Procognitive effect in Harlan Wistar rat assessed as decrease in exploring time of unfamiliar rat during social investigatory behaviour at 10 to 100 mg/kg, po administered 30 mins prior to testing measured for 5 mins by social learning test relative to control; format: functional, organism-based
Mus musculus [16] = experiment: Anxiolytic activity in CD1 albino mouse assessed as increase in time spent in illuminated side at 30 mg/kg, po administered 30 mins prior to testing measured for 5 mins by light-dark box test; format: functional, organism-based; design: dose 30 mg/kg; in short: as §3
Mus musculus [17] = experiment: Cognitive enhancing effect in CD1 albino mouse assessed as increase in retention latency at 1 to 100 mg/kg, po administered 30 mins prior to testing measured after 24 hrs by passive avoidance test relative to control; format: functional, organism-based; in short: as §1
Mus musculus [18] = experiment: Anxiolytic activity in CD1 albino mouse assessed as increase in time spent in illuminated side at 10 mg/kg, po administered 30 mins prior to testing measured for 5 mins by light-dark box test; format: functional, organism-based; design: dose 10 mg/kg
In short: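 Male CD-1 mice (22–24 g) were dosed po at 10 ml/kg with drug suspended in 1% carboxymethylcellulose, 30 min before the test. Each mouse was placed in the centre of the lit compartment of a two-compartment light/dark box, facing away from the dark side, and explored for 5 min. Transfers and time in the light side were recorded. Values are means of eight mice, analysed by ANOVA with Scheffé post-hoc.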

Mus musculus [19] = experiment: Anxiolytic activity in CD1 albino mouse assessed as increase in time spent in illuminated side at 10 mg/kg, po administered 30 mins prior to testing measured for 5 mins by light-dark box test in presence of flumazenil; format: functional, organism-based; design: dose 10 mg/kg
In short: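 This is the mouse light/dark box (male CD-1, 22–24 g) with flumazenil added at 100 mg/kg po. Drugs were suspended in 1% CMC and given po at 10 ml/kg, 30 min before testing. Mice started in the centre of the lit side and explored for 5 min. Transfers and time in the light side were scored. Values are means of eight mice, compared with flumazenil-treated mice.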

Mus musculus [20] = experiment: Neurotoxicity in CD1 albino mouse assessed as decrease in number of falls from rotating rod at 10 mg/kg, po by rota-rod test relative to control; format: toxicity, organism-based; design: dose 10 mg/kg, route oral; details: in vivo, TDE = time-dependent effect; in short: as §2

In the case of `Cc1noc(-c2cnn3c2n[n+]([O-])c2ccc(OCc4ccccc4)cc23)n1`, the Activity (Mus musculus [1]) is reported as “Active”, the Activity (Rattus norvegicus [2]) is reported as “inactive” and the Time (Rattus norvegicus [3]) is reported as 43.1 s. The Activity (Mus musculus [4]) was 10%, the Activity (Mus musculus [5]) was “Active” and the Activity (Mus musculus [6]) was “tde”. For the same compound, the Activity (Mus musculus [7]) was “Active” and the Ki [8] was 0.0707 µM.
For `CN(C)/C=N/C(=O)c1cnn2c1n[n+]([O-])c1ccc(OCc3ccccc3)cc12`, the Ki [8] was 0.0866 µM.
For `Cc1noc(-c2cnn3c2n[n+]([O-])c2ccc(OCc4ccncc4)cc23)n1`, the Activity (Rattus norvegicus [2]) was “inactive”, the Activity (Mus musculus [9]) was “Active” and the Time (Rattus norvegicus [3]) was 44.6 s. For the same compound, the Activity (Mus musculus [4]) was 10%, the Activity (Mus musculus [10]) was “Active” and the Activity (Mus musculus [6]) was “tde”. The Activity (Mus musculus [7]) was “Active” and the Ki [8] was 0.453 µM.
In the case of `Cn1cnc(-c2cnn3c2n[n+]([O-])c2ccc(OCc4ccccc4)cc23)n1`, the inhibition (Bos taurus) is reported as 50%.
`[O-][n+]1ccc(COc2ccc3c(c2)n2ncc(I)c2n[n+]3[O-])cc1` gave a Ki [8] of 0.0204 µM.
With `Cn1ncnc1-c1cnn2c1n[n+]([O-])c1ccc(OCc3ccccc3)cc12` the inhibition (Bos taurus) was 46%.
For `NC(=O)c1cnn2c1n[n+]([O-])c1ccc(OCc3ccncc3)cc12`, the Ki [8] was 1.2 µM.
For `Cc1cnn2c1n[n+]([O-])c1ccc(OCc3ccco3)cc12`, the Ki [8] was 0.0309 µM.
With `[O-][n+]1nc2c(-c3ncn[nH]3)cnn2c2cc(OCc3ccccc3)ccc21` the Activity (Mus musculus [1]) was “Active”, the Activity (Rattus norvegicus [2]) was “inactive” and the Time (Rattus norvegicus [3]) was 40.3 s. For the same compound, the Activity (Mus musculus [4]) was 0%, the Activity (Mus musculus [6]) was “tde” and the Activity (Mus musculus [7]) was “Active”. For the same compound, the Activity (Mus musculus [11]) was “Active” and the Ki [8] was 0.325 µM.
`[O-][n+]1nc2c(I)cnn2c2cc(NCc3ccco3)ccc21` showed a Ki [8] of 0.00023 µM.
With `NC(=O)CN1CCCC1=O` [PIRACETAM] the Activity (Rattus norvegicus [12]) was “inactive” and the Time (Rattus norvegicus [13]) was 46.3 s.
With `NC(=O)c1cnn2c1n[n+]([O-])c1ccc(OCc3ccccc3)cc12` the Ki [8] was 0.324 µM.
For `[O-][n+]1nc2c(I)cnn2c2cc(OCc3cccs3)ccc21`, the Time (Rattus norvegicus [14]) was 41.9 s, the Activity (Mus musculus [1]) was “Active” and the Time (Rattus norvegicus [3]) was 32.5 s. The Activity (Mus musculus [4]) was 0%, the Activity (Rattus norvegicus [15]) was “inactive” and the Activity (Mus musculus [6]) was “tde”. The Activity (Mus musculus [16]) was “Active”, the Time (Rattus norvegicus [13]) was 42.3 s and the Activity (Mus musculus [17]) was “Active”.
With `NC(=O)c1cnn2c1n[n+]([O-])c1ccc(OCc3cccs3)cc12` the Ki [8] was 0.96 µM.
`Cc1cnn2c1n[n+]([O-])c1ccc(Cl)cc12` gave a Ki [8] of 0.315 µM.
In the case of `Cc1cnn2c1n[n+]([O-])c1ccc(OCc3ccnc(Cl)c3)cc12`, the Ki [8] is reported as 0.00749 µM.
`Cc1noc(-c2cnn3c2n[n+]([O-])c2ccc(OCc4cccs4)cc23)n1` gave a Ki [8] of 1.62 µM.
With `[O-][n+]1nc2c(I)cnn2c2cc(NCc3ccccn3)ccc21` the Ki [8] was 0.00072 µM.
`[O-][n+]1nc2c(-c3ncn[nH]3)cnn2c2cc(OCc3ccncc3)ccc21` gave a Ki [8] of 0.168 µM.
With `Cc1cnn2c1nnc1ccc(Cl)cc12` the Ki [8] was 0.4 µM.
`CN(C)/C=N/C(=O)c1cnn2c1n[n+]([O-])c1ccc(OCc3ccncc3)cc12` gave a Ki [8] of 0.515 µM.
In the case of `CN1C(=O)CN=C(c2ccccc2)c2cc(Cl)ccc21` [DIAZEPAM], the Activity (Mus musculus [18]) is reported as “Active”, the Activity (Mus musculus [4]) is reported as 100% and the Activity (Mus musculus [19]) is reported as “inactive”. For the same compound, the Activity (Mus musculus [20]) was “tde”.
With `[O-][n+]1nc2c(I)cnn2c2cc(NCc3ccncc3)ccc21` the Ki [8] was 0.00033 µM.
For `CN(C)/C=N/C(=O)c1cnn2c1n[n+]([O-])c1ccc(OCc3cccs3)cc12`, the Ki [8] was 0.62 µM.

— ChEMBL document CHEMBL2346497, “Synthesis of novel cognition enhancers with pyrazolo[5,1-c][1,2,4]benzotriazine core acting at γ-aminobutyric acid type A (GABA(A)) receptor” (Bioorg Med Chem, 2013)
